According to ChEMBL document CHEMBL5316295, “Systematic Design of Adenosine Analogs as Inhibitors of a Clostridioides difficile-Specific DNA Adenine Methyltransferase Required for Normal Sporulation and Persistence” (J Med Chem, 2023):
pIC50, pKd: −log10 of the molar value. Calls of active or inactive are those of the source. The calls are words filed in the database; no cut-off is given here.

Tests used:
[1] = target: T1, Histone-lysine N-methyltransferase EHMT2 (Homo sapiens) (UniProt Q96KQ7); experiment: Inhibition of human G9a (913 to 1193 residues) expressed in Escherichia coli BL21 (DE3)-gold cells using histone H3 (1 to 21 residues) as substrate and 3H-SAM as cosubstrate at 10 uM pretreated with compound for 20 mins in presence of histone H3 (1 to 21 residues) followed by cosubstrate addition and measured after 1 hr; conditions: time 80.0 min
T1 sequence (whole entry): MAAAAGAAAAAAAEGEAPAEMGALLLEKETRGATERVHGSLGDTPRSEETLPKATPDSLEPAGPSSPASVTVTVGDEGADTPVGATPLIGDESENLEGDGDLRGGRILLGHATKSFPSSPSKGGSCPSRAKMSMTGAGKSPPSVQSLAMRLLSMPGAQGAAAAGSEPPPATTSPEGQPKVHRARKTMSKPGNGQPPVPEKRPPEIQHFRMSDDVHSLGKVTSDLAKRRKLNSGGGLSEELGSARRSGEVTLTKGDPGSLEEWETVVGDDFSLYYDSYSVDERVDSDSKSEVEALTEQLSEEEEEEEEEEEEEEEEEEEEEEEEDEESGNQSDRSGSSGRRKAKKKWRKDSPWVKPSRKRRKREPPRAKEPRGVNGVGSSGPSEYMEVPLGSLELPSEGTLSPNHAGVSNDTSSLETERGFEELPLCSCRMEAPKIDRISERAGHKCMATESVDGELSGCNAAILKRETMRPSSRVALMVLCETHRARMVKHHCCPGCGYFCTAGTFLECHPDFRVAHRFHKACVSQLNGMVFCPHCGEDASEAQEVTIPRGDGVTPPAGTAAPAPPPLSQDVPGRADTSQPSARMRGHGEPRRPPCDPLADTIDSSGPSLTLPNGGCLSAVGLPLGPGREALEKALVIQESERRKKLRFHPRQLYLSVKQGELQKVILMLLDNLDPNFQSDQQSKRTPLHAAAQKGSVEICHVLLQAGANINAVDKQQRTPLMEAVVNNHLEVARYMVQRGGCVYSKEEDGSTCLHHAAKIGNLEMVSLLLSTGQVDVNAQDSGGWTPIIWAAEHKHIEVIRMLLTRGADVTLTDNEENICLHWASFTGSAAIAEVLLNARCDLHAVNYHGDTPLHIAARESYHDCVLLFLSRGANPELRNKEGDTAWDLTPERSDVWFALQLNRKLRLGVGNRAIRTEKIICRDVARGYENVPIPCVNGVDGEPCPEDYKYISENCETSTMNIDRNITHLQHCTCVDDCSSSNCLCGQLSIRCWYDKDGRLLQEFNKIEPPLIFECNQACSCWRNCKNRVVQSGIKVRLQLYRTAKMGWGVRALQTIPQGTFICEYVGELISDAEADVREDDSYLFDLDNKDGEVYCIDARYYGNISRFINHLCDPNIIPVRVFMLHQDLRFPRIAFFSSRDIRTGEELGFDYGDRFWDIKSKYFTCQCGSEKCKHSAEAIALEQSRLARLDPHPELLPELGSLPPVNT
In short: (§1)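 Enzymes (DOT1L 1 nM; EZH2, G9a, PRMT1 5 nM) mixed with substrate (0.05 mg/mL oligonucleosomes for DOT1L; 0.05 mg/mL core histone for EZH2; 5 μM H3 1–21 peptide for G9a; 5 μM H4 for PRMT1). Compound (10 μM) added for 20 min at room temperature, then 1 μM ³H-SAM for 1 h at 30 °C; filter-paper read-out. Triplicates, mean ± SD.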

[2] = target: Protein arginine N-methyltransferase 1 (Homo sapiens) (UniProt Q99873); experiment: Inhibition of PRMT1 (unknown origin) using histone H4 as substrate and 3H-SAM as cosubstrate at 10 uM pretreated with compound for 20 mins in presence of histone H4 followed by cosubstrate addition and measured after 1 hr; conditions: time 80.0 min; in short: as §1
[3] = target: METTL3/METTL14 (Homo sapiens) (UniProt Q86U44+Q9HCE5); experiment: Inhibition of human METTL3/METTL14 using 5'-AAC AGA AUG GGA CUG UUC-3' as substrate and SAM as cosubstrate at 10 uM incubated for 15 mins; assay type: protein-complex assay
In short: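 Under CamA conditions (100 mM NaCl) the assay ran 15 min with 10 μM inhibitor. An alternative condition used 0.1 μM enzyme, 10 μM ssRNA, 20 μM SAM in 50 mM HEPES pH 7.5, 5 mM NaCl, 1 mM DTT, 0.25% DMSO for 10 min.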

[4] = target: mRNA (2'-O-methyladenosine-N(6)-)-methyltransferase (Homo sapiens) (UniProt Q9H4Z3); experiment: Inhibition of human PCIF1 using m7GpppAmG as substrate and SAM as cosubstrate at 10 uM incubated for 15 mins
In short: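 Enzyme 0.1 μM with 5 μM RNA, 30 μM SAM and 10 μM inhibitor at ~22 °C in 50 mM Tris–HCl pH 7.5, 100 mM NaCl, 1 mM DTT, 0.25% DMSO. PCIF1 run 15 min with capped RNA; MettL5-Trm112 run 1 h with ssRNA.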

[5] = target: DNA (cytosine-5)-methyltransferase 1 (Homo sapiens) (UniProt P26358); experiment: Inhibition of human DNMT1 (351 to 1600 residues) using 5'-CCT GCG GAG GCT MGT CAT GA-3' and 3'-GGACGCCTCCGAGCAGTACT-5' as substrate and SAM as cosubstrate at 10 uM incubated for 1 hr
In short: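 DNMT1 (0.1 μM) with 1 μM hemimethylated dsDNA, 5.5 μM SAM and 10 μM inhibitor in 50 mM Tris pH 7.5, 1 mM EDTA, run 1 h at 37 °C.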

[6] = Inhibition of Clostridioides difficile-specific DNA adenine methyltransferase mediated methylation using 5'-CGA TTC AAA AAG TCC CAA G-3' and 3'-GCT AAG TTT TTC AGG GTT C-5' as substrate and SAM as cosubstrate preincubated for 5 mins followed by substrate and cosubstrate addition and measured after 3 mins by MTase glo assay
[7] = target: DNMT3A-DNMT3L (Mus musculus) (UniProt O88508+Q9CWR8); experiment: Inhibition of mouse DNMT3A/DNMT3L using 5'-G CATGCGTTCTAATTAGAAUGCATG-3' and 3'-GTA CGS AAG ATT AAT CTT GCG TAC G-5' as substrate and SAM as cosubstrate at 10 uM incubated for 1 hr; assay type: protein-complex assay
In short: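 Dnmt3a-3L (0.5 μM) with 5 μM dsDNA, 25 μM SAM and 10 μM inhibitor in 20 mM Tris pH 7.5, 40 mM NaCl, 4 mM DTT, 20% glycerol, run 1 h at 37 °C.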

[8] = target: Histone-lysine N-methyltransferase, H3 lysine-79 specific (Homo sapiens) (UniProt Q8TEK3); experiment: Inhibition of human DOT1L using oligonucleosome as substrate and 3H-SAM as cosubstrate at 10 uM pretreated with compound for 20 mins in presence of oligonucleosome followed by cosubstrate addition and measured after 1 hr; conditions: time 80.0 min; in short: as §1
[9] = Binding affinity to Clostridioides difficile-specific DNA adenine methyltransferase by MicroCal PEAQ-ITC instrument analysis

Sequence of mRNA (2'-O-methyladenosine-N(6)-)-methyltransferase (Homo sapiens) (Q9H4Z3 whole entry): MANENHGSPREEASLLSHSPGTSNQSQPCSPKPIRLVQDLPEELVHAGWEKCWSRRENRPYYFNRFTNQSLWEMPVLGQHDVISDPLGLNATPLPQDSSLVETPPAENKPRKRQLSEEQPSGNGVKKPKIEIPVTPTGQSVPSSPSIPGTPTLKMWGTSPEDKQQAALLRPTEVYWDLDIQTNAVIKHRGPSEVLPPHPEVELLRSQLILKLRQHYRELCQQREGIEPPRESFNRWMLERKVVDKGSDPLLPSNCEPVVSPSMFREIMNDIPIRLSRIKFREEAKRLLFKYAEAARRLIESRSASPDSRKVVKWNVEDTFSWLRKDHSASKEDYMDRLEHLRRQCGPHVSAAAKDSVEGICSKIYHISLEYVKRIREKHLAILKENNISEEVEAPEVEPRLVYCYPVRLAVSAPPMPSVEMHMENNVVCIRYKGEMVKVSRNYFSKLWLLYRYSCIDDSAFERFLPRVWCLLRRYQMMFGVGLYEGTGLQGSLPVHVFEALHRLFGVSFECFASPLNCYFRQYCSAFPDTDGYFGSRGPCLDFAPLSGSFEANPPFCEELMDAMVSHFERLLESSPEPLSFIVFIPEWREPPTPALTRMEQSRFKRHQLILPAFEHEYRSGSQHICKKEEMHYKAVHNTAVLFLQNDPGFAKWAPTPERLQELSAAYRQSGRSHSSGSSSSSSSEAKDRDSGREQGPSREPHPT
Sequence of Histone-lysine N-methyltransferase, H3 lysine-79 specific (Homo sapiens) (Q8TEK3 whole entry, looked up): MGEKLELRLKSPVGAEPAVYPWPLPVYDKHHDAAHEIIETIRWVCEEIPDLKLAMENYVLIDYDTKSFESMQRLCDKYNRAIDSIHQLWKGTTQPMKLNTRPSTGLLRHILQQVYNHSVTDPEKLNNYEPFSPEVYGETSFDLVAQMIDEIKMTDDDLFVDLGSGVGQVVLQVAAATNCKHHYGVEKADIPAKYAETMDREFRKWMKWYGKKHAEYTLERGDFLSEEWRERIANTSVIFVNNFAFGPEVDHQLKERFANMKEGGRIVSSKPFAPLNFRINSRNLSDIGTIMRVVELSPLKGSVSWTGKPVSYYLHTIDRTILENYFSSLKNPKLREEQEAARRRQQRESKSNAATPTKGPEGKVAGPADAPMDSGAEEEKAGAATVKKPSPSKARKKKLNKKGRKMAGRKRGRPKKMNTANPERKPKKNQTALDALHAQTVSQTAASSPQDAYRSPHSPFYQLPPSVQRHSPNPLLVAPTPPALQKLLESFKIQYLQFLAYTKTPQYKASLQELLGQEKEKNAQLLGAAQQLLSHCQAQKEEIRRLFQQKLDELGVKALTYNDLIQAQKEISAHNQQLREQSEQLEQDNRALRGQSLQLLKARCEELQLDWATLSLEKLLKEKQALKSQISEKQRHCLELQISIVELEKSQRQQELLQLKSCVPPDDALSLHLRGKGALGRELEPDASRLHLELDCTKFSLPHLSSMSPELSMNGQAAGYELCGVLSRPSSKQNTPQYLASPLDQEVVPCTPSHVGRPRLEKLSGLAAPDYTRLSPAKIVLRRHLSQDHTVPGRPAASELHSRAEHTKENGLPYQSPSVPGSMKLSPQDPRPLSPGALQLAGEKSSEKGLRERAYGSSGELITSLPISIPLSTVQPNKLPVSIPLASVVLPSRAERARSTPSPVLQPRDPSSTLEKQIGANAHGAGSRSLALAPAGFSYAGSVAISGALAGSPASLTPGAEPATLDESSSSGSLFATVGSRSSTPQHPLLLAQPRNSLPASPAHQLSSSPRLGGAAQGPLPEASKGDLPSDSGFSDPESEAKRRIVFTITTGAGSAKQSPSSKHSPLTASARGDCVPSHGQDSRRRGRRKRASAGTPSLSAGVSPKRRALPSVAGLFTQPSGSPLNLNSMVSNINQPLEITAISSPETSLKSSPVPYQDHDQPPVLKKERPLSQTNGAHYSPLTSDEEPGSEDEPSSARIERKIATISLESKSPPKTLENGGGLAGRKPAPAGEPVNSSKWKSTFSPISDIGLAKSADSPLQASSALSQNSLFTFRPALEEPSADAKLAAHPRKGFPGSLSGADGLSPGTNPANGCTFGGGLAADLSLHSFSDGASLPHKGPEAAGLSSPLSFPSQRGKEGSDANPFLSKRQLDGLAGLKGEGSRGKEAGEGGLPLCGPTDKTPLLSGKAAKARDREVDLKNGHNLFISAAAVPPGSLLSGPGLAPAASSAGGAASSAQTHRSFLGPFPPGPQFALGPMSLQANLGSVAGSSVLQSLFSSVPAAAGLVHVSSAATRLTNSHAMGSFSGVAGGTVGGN
Sequence of DNMT3A-DNMT3L (Mus musculus) (Q9CWR8 whole entry, looked up, other chains not shown): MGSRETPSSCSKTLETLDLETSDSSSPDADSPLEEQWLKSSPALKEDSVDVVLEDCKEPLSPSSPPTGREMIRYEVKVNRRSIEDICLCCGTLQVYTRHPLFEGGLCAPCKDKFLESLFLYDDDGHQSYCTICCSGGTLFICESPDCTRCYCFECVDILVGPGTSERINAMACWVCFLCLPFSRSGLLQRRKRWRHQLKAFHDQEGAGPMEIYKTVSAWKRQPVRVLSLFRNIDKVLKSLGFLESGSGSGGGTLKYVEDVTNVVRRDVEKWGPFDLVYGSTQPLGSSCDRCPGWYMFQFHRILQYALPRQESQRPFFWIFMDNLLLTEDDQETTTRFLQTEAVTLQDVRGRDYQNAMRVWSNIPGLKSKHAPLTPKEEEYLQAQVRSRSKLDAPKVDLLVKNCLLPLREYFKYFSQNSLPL
Sequence of DNA (cytosine-5)-methyltransferase 1 (Homo sapiens) (P26358 whole entry, the tested form may be a part): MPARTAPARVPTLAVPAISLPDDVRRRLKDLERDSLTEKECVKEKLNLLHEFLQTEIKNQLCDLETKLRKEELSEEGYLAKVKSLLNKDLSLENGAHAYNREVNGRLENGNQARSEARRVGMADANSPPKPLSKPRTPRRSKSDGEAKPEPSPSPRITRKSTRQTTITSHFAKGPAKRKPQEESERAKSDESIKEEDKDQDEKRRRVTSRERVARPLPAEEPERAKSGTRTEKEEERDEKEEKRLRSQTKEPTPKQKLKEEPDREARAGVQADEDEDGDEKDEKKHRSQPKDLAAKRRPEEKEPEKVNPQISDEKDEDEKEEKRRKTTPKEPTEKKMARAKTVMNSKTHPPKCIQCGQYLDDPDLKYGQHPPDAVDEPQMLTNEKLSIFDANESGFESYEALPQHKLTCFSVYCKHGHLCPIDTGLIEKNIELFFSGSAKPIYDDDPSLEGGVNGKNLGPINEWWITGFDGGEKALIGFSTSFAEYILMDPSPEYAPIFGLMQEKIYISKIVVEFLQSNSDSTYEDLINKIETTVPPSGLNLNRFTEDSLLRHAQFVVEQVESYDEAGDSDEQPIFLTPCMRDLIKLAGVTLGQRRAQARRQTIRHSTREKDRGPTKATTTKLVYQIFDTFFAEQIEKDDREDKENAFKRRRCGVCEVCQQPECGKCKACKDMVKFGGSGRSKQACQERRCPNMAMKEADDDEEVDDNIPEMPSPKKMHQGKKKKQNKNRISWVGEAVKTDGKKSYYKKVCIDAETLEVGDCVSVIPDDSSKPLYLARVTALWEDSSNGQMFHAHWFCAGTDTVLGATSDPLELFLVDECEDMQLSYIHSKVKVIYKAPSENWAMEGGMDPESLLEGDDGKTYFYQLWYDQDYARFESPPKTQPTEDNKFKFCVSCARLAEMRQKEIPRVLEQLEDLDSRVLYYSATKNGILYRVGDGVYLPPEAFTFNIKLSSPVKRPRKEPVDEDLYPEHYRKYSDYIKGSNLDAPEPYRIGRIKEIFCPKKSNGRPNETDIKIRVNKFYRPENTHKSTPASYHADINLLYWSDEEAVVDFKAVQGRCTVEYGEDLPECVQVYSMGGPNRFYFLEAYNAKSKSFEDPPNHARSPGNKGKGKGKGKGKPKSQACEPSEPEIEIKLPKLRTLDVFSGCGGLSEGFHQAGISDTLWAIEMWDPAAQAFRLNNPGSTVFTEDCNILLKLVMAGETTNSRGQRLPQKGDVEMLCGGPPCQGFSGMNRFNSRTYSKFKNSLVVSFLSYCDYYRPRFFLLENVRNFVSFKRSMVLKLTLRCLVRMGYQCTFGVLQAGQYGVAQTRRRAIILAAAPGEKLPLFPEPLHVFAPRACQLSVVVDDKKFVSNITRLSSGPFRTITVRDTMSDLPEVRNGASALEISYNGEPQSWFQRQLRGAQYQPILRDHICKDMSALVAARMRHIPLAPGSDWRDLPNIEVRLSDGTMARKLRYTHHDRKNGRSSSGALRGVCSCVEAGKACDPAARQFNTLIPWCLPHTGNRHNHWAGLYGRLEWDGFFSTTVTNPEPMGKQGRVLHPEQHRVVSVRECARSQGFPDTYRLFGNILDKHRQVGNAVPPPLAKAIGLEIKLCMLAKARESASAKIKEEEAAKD
Sequence of Protein arginine N-methyltransferase 1 (Homo sapiens) (Q99873 whole entry, looked up): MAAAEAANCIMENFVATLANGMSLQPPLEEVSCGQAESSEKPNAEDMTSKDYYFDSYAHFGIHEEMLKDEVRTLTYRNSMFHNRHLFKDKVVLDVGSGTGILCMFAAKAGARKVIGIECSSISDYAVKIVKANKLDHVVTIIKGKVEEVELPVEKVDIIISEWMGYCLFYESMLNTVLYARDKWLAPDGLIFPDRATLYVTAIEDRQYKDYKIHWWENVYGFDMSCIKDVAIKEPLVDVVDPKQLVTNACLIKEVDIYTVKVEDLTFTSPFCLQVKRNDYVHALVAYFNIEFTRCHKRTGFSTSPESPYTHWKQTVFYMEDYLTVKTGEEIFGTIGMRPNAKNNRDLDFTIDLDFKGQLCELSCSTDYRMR

Row | Compound | inhibition [1] | inhibition [2] | inhibition [3] | inhibition [4] | inhibition [5] | pIC50 [6] | inhibition [7] | inhibition [8] | pKd [9]
1 | OC[C@H]1O[C@@H](n2cnc3c(NCCCc4ccc(O)cc4)ncnc32)[C@H](O)[C@@H]1O | inactive | inactive | inactive | inactive | inactive | 6.29 | inactive | inactive | 6.64
2 | CC(C)(C)OC(=O)N1CCC(CCNc2ncnc3c2ncn3[C@@H]2O[C@H](CO)[C@@H](O)[C@H]2O)CC1 | inactive | inactive | inactive | inactive | inactive | 6.15 | inactive | inactive | 6.85
3 | CC(C)(C)OC(=O)N1CCC(CCCNc2ncnc3c2ncn3[C@@H]2O[C@H](CO)[C@@H](O)[C@H]2O)CC1 | inactive | inactive | inactive | inactive | inactive | 6.41 | inactive | inactive | 6.85
